For 42 compounds, IC50, Activity and inhibition results are on record in ChEMBL document CHEMBL4732164, “Structure-Based Design of Potent Selective Nanomolar Type-II Inhibitors of Glycogen Synthase Kinase-3β” (J Med Chem, 2021).

Calls of active or inactive are those of the source. The rule behind the calls is not given here. A value given as a limit tells only on which side of the number the result lay.

Assay [1] addresses T1, Glycogen synthase kinase-3 beta (Homo sapiens, UniProt P49841). Nature of the assay: Inhibition of recombinant human GSK-3beta using phosphorylated polypeptide as substrate incubated for 30 mins in presence of ATP by kinase-glo luminescence assay. The gist of the method:
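Buffer is 50 mM HEPES pH 7.5, 1 mM EDTA, 1 mM EGTA, 15 mM magnesium acetate. Runs 30 min at 30 °C; luminescence read 10 min after reagent. Inhibition is relative to no-inhibitor maximal activity.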
Target sequence in this assay (P49841 whole entry): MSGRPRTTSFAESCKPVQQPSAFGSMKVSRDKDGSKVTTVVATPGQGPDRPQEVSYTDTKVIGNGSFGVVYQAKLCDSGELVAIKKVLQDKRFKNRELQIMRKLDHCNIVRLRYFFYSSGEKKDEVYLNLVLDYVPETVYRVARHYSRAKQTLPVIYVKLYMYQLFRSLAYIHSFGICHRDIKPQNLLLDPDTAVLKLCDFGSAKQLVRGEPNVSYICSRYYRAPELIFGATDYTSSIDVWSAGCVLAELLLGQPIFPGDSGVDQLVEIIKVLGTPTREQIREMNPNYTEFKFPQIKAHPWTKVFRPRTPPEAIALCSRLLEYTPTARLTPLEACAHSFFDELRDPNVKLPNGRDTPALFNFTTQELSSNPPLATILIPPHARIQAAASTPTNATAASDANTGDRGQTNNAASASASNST

The test system of assay [2] is SH-SY5Y. The experiment in a line: Neuroprotective activity against OA-induced neuronal injury in human SH-SY5Y cells assessed as reduction in cell death at 0.1 to 10 uM pre-incubated for 1 hrs followed by OA addition measured after 24 hrs by MTT assay. In kind it is functional, cell-based. The note with it: dose 0.1-10 µM. In short, it runs like this:
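SH-SY5Y cells (DMEM, 10% FBS, 1% pen/strep, 37 °C, 5% CO2) seeded at 60,000/well and grown 48 h. Compound (0.1, 0.5, 1, 5, 10 μM) added 1 h before okadaic acid at 30 nM, then 24 h. Viability by MTT (0.5 mg/mL, ≥4 h), formazan in DMSO, A595, as % control. Mean ± SEM, three independent experiments.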

The target in assay [3] is T1, Glycogen synthase kinase-3 beta. Nature of the assay: Inhibition of recombinant human GSK-3beta at 50 uM using phosphorylated polypeptide as substrate incubated for 30 mins in presence of ATP by kinase-glo luminescence assay relative to control. The gist of the method: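 Kinase-Glo luminescence: 20 ng enzyme with test compound (DMSO ≤1% final), 25 μM substrate, 1 μM ATP. Buffer is 50 mM HEPES pH 7.5, 1 mM EDTA, 1 mM EGTA, 15 mM magnesium acetate. Runs 30 min at 30 °C; luminescence read 10 min after reagent. Inhibition is relative to no-inhibitor maximal activity.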
Target sequence in this assay (P49841 whole entry, looked up): as the sequence (P49841 whole entry) above

Assay [4] in a line: Inhibition of Ustilago maydis GSK-3beta using Ser/Thr 6 peptide as substrate preincubated for 60 mins followed by ATP and substrate addition and measured after 45 mins by Z'lyte assay. Also noted: species or system Mycosarcoma maydis.

For the compound `COc1ccc(-c2ccnc(N[C@H]3CO[C@H]4[C@@H]3OC[C@@H]4NC(=O)Nc3ccccc3)n2)cc1`, in assay [1], the half-inhibitory concentration (IC50) is 0.56 µM. Besides, in assay [2], the result was Active. The matching figures for `O=C(Nc1cccc(C(F)(F)F)c1)N[C@H]1CO[C@H]2[C@@H]1OC[C@@H]2Nc1nccc(-c2cccc(F)c2)n1`: 2.06 µM and “Active”.

With `COc1ccc(C(=O)N2C[C@@H](F)[C@@H](OCc3nc4cc(C(F)(F)F)ccc4[nH]3)C2)cc1`, the concentration for half-maximal inhibition (IC50) in assay [1] was more than 50 µM. In addition, in assay [3], the inhibition was found to be 33%. As for `O=C(Nc1cccc(C(F)(F)F)c1)O[C@@H]1CO[C@H]2[C@@H]1OC[C@@H]2Nc1nccc(-c2ccc3c(c2)OCO3)n1`, the IC50 in assay [1] came to 1.08 µM. Moreover, the outcome in assay [2] was inactive.

As for `COc1ccccc1-c1ccnc(N[C@H]2CO[C@H]3[C@@H]2OC[C@@H]3NC(=O)Nc2cccc(C(F)(F)F)c2)n1`, the IC50 in assay [1] came to 27 µM. Take `CSCC(=O)N1C[C@@H](NC(=O)Nc2cccc(SC)c2)C[C@H]1C(=O)N[C@H](Cc1c[nH]c2ccccc12)C(N)=O`: the half-maximal inhibitory concentration (IC50) in assay [1] was more than 50 µM. Moreover, the inhibition in assay [3] was 5%.

With `O=C(Nc1cccc(C(F)(F)F)c1)N[C@H]1CO[C@H]2[C@@H]1OC[C@H]2OC(=O)Nc1cccc2ccccc12`, in assay [1], the concentration for half-maximal inhibition (IC50) was more than 50 µM. The inhibition in assay [3] stood at 35%. In the case of `O=C(c1cccnc1)N1C[C@@H](F)[C@@H](OCc2nc3cc(C(F)(F)F)ccc3[nH]2)C1`, the IC50 in assay [1] is more than 50 µM. Moreover, the inhibition in assay [3] is 14%. As to `CCOC(=O)Cc1ccc(-n2nc(C(C)(C)C)cc2NC(=O)Nc2ccc(OCCN3CCOCC3)c3ccccc23)cc1`, in assay [4], 1.8 µM corresponded to half-maximal inhibition (IC50). As for `O=C(Nc1cccc(C(F)(F)F)c1)N[C@H]1CO[C@H]2[C@@H]1OC[C@@H]2OC(=O)Nc1ccc(Oc2ccccc2)cc1`, the IC50 in assay [1] is more than 50 µM. Besides, the inhibition in assay [3] worked out at 42%. As to `O=C(Nc1cccc(C(F)(F)F)c1)N[C@H]1CO[C@H]2[C@@H]1OC[C@@H]2Nc1nccc(C2CCCC2)n1`, the 50% inhibitory concentration (IC50) in assay [1] turned out to be 11.9 µM. As for `N#Cc1cccc(NC(=O)N[C@H]2CO[C@H]3[C@@H]2OC[C@@H]3Nc2nccc(-c3cccc(F)c3)n2)c1`, the IC50 in assay [1] is 2.08 µM. The outcome in assay [2] was Active. The matching figures for `COc1ccc(-c2ccnc(N[C@H]3CO[C@H]4[C@@H]3OC[C@@H]4NC(=O)Nc3cc(OC)cc(OC)c3)n2)cc1`: 0.421 µM and “Active”. For `COc1ccc(-c2ccnc(N[C@H]3CO[C@H]4[C@@H]3OC[C@@H]4NC(=O)Nc3cccc(C(F)(F)F)c3)n2)cc1`, the 50% inhibitory concentration (IC50) in assay [1] was 9.75 µM. On the same count and under the same terms, for `O=C(Nc1ccccc1)N[C@H]1CO[C@H]2[C@@H]1OC[C@@H]2Nc1nccc(-c2cccs2)n1` the value was 2.7 µM. As for `COc1ccccc1-c1ccnc(N[C@H]2CO[C@H]3[C@@H]2OC[C@@H]3NC(=O)Nc2cccc(C#N)c2)n1`, the concentration for half-maximal inhibition (IC50) in assay [1] was found to be 6.08 µM. Further, the outcome in assay [2] was inactive. Turning to `Cn1cccc1C(=O)N1C[C@H](NC(=O)Nc2ccc(F)cc2F)C[C@@H]1C(=O)N[C@H](Cc1c[nH]c2ccccc12)C(N)=O`, in assay [1], the IC50 is more than 50 µM. Moreover, the inhibition in assay [3] was 6%.

For the compound `CC(C)=CC(=O)N1CC(NC(=O)Nc2ccc(F)cc2F)CC1C(=O)N[C@H](Cc1c[nH]c2ccccc12)C(N)=O` (stereo partly drawn), the IC50 in assay [1] was more than 50 µM. In addition, the inhibition in assay [3] came to 5%. In the case of `O=C(Nc1cccc2ccccc12)O[C@@H]1CO[C@H]2[C@@H]1OC[C@@H]2NC(=S)Nc1ccc(Cl)cc1`, the IC50 in assay [1] is more than 50 µM. In addition, in assay [3], the inhibition came to 39%.

As for `COC(=O)c1ccc2c(c1)nc1n2[C@@H](CNC(=O)Nc2ccccc2)COC1`, the IC50 in assay [1] was more than 50 µM. Further, the inhibition in assay [3] stood at 1%.

Turning to `N#Cc1ccc(CN2C[C@@H](F)[C@@H](OCc3nc4cc(C(F)(F)F)ccc4[nH]3)C2)cc1`, the half-maximal inhibitory concentration (IC50) in assay [1] is more than 50 µM. The inhibition in assay [3] came to 2%. For the compound `CN(C)c1ccc(-c2ccnc(N[C@H]3CO[C@H]4[C@@H]3OC[C@@H]4NC(=O)Nc3cccc(C(F)(F)F)c3)n2)cc1`, the IC50 in assay [1] turned out to be 5.66 µM. Turning to `Cc1cc2nc(CO[C@H]3CN(Cc4cccnc4)C[C@H]3F)[nH]c2cc1C`, the IC50 in assay [1] was more than 50 µM. Further, the inhibition in assay [3] amounted to 5%. For `O=C(Nc1cccc(C(F)(F)F)c1)N[C@H]1CO[C@H]2[C@@H]1OC[C@@H]2n1nnnc1-c1cccc(CN2CCCC2)c1` the same measures were more than 50 µM and 7%. For `O=C(c1ccncc1)N1C[C@@H](F)[C@@H](OCc2nc3ccc(F)cc3[nH]2)C1` the same measures were more than 50 µM and 19%. In assay [4], `CNC(=O)c1cc(Oc2ccc(NC(=O)Nc3cc(C(F)(F)F)c(Cl)cc3OCCCC(=O)O)cc2)ccn1` gave an IC50 of 0.057 µM. As for `Cc1nn(-c2ccccc2[N+](=O)[O-])c(C)c1[C@@H]1C=C[C@@H](NC(=O)Nc2cccc(C#N)c2)C1`, the IC50 in assay [1] was more than 50 µM. The inhibition in assay [3] worked out at 26%. Turning to `COc1ccc(-c2ccnc(N[C@H]3CO[C@H]4[C@@H]3OC[C@@H]4NC(=O)Nc3cccc(C#N)c3)n2)cc1`, the concentration for half-maximal inhibition (IC50) in assay [1] was 0.087 µM. The outcome in assay [2] was Active.

With `O=C(Nc1cccc(C(F)(F)F)c1)N[C@H]1CO[C@H]2[C@@H]1OC[C@@H]2Nc1nccc(-c2ccco2)n1`, the IC50 in assay [1] came to 2.95 µM. In the case of `CS(=O)(=O)c1ccc(CN2C[C@@H](F)[C@@H](OCc3nc4cc(C(F)(F)F)ccc4[nH]3)C2)cc1`, in assay [1], the half-inhibitory concentration (IC50) is more than 50 µM. For the same compound, the inhibition in assay [3] was found to be 19%.

Turning to `COC(=O)c1cccc(NC(=S)N[C@H]2CO[C@H]3[C@@H]2OC[C@H]3OC(=O)Nc2cccc(C(F)(F)F)c2)c1`, the IC50 in assay [1] was more than 50 µM. Further, in assay [3], the inhibition is 21%. In the case of `Cn1sc(=O)n(Cc2ccccc2)c1=O`, the result in assay [2] was Active. Take `O=C(Nc1cccc(C(F)(F)F)c1)N[C@H]1CO[C@H]2[C@@H]1OC[C@@H]2Nc1nccc(-c2cccs2)n1`: the half-inhibitory concentration (IC50) in assay [1] amounted to 4.04 µM. For `CCNC(=O)N[C@H]1CO[C@H]2[C@@H]1OC[C@@H]2Nc1nccc(-c2ccc(OC)cc2)n1`, the 50% inhibitory concentration (IC50) in assay [1] worked out at 0.117 µM. Also, the outcome in assay [2] was Active. Turning to `O=C(c1ccccc1)N1C[C@@H](F)[C@@H](OCc2nc3cc(C(F)(F)F)ccc3[nH]2)C1`, in assay [1], the IC50 is more than 50 µM. Also, in assay [3], the inhibition was 7%. The matching figures for `CSc1cccc(NC(=O)NC2C[C@@H]3CCCN2CC3CN(C)c2ccccc2)c1` (stereo partly drawn): more than 50 µM and 1%. The matching figures for `O=C(Nc1cccc2ccccc12)N[C@H]1CO[C@H]2[C@@H]1OC[C@H]2OC(=O)Nc1ccccc1`: more than 50 µM and 21%. The matching figures for `COc1ccc2nc(CO[C@H]3CN(Cc4ccnc5ccccc45)C[C@H]3F)[nH]c2c1`: more than 50 µM and 13%. Regarding `O=C(Nc1cccc(C(F)(F)F)c1)O[C@@H]1CO[C@H]2[C@@H]1OC[C@@H]2NC(=S)Nc1ccc(Cl)cc1`, in assay [1], the 50% inhibitory concentration (IC50) is more than 50 µM. The inhibition in assay [3] came to 41%. Consider `CC(C)(C)c1ccnc(N[C@H]2CO[C@H]3[C@@H]2OC[C@@H]3NC(=O)Nc2cccc(C(F)(F)F)c2)n1`, for which the IC50 in assay [1] is 14 µM.

As to `Cn1c(CO[C@H]2CN(Cc3c[nH]c4ccccc34)C[C@H]2F)nc2ccccc21`, the IC50 in assay [1] is more than 50 µM. The inhibition in assay [3] turned out to be 14%.

Turning to `CC(=O)Nc1ccc(CN2C[C@@H](F)[C@@H](OCc3nc4cc(C)c(C)cc4[nH]3)C2)cc1`, the IC50 in assay [1] is more than 50 µM. The inhibition in assay [3] came to 2%.
